In ChEMBL document CHEMBL1143134, “The number and distances of positive charges of polyamine side chains in a series of perylene diimides significantly influence their ability to induce G-quadruplex structures and inhibit human telomerase” (Bioorg Med Chem, 2008):
Activity calls are given as the source filed them. The calls are words filed in the database; no cut-off is given here.

What was measured:
[1] = molecular target: Telomerase reverse transcriptase (Homo sapiens) (UniProt O14746); experiment: Inhibition of human telomerase at 2 uM by TRAP assay
Telomerase reverse transcriptase (Homo sapiens), sequence (O14746 whole entry): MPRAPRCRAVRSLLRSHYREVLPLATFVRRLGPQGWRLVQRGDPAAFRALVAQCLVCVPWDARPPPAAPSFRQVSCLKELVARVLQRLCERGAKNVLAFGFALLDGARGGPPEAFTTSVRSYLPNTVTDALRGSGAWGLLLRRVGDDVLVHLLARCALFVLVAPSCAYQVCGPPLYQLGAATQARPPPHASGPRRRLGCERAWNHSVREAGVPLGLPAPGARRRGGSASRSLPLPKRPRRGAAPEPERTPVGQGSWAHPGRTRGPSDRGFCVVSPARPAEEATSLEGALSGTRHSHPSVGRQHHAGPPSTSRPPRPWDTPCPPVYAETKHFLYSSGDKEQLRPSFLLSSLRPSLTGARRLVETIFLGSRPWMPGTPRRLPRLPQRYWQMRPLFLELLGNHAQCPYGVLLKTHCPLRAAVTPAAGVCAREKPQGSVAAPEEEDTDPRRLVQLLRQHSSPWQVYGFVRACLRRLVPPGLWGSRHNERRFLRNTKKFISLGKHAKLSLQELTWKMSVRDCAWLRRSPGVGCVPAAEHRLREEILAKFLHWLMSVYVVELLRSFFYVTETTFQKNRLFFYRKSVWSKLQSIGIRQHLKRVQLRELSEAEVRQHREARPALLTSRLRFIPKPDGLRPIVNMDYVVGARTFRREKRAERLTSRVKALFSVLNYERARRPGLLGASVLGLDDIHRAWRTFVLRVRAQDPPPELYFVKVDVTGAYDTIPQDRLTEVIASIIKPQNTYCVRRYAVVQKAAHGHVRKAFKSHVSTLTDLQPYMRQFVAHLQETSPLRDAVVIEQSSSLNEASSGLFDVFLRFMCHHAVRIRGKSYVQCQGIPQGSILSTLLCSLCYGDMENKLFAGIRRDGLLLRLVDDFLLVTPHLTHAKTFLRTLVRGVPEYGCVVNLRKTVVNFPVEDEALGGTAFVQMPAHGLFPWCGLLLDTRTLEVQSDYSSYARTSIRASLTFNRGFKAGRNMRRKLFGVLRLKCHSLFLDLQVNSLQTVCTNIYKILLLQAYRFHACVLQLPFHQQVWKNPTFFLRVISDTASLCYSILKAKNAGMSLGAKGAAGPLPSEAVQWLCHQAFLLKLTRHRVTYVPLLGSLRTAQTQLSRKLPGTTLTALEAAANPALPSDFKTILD
In short: (§1)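 Cell-free modified TRAP assay using TSG4 primer and HeLa cell extract in TRAP buffer (20 mM Tris-HCl pH 8.3, 1.5 mM MgCl2, 68 mM KCl, 0.05% Tween 20, 1 mM EGTA). Compounds (2–20 µM) preincubated with primer for 2 h at 30 °C before extract was added. A 130-bp internal standard controls PCR efficiency. Percent inhibition from at least three independent experiments.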

[2] = molecular target: Telomerase reverse transcriptase (Homo sapiens) (UniProt O14746); experiment: Inhibition of human telomerase by TRAP assay; in short: as §1

inhibition [1]	Activity [2]	Compound
30%		NCCCNCCCCNCCN1C(=O)c2ccc3c4ccc5c6c(ccc(c7ccc(c2c37)C1=O)c64)C(=O)N(CCNCCCCNCCCN)C5=O
	Active	CC(=O)NCCCNCCCCNCCN1C(=O)c2ccc3c4ccc5c6c(ccc(c7ccc(c2c37)C1=O)c64)C(=O)N(CCNCCCCNCCCNC(C)=O)C5=O
